Runt-CBFb FRET – inhibitors of RUNX1 Runt–CBFb binding, primary screen, biochemical, FRET, Cerulean-Runt, Venus-CBFb, uHTS | Runt-related transcription factor 1 (Homo sapiens) + Core-binding factor subunit beta … | Cerulean-Runt/Venus-CBFb FRET ratio 530/480, 1 h | inhibition, % at 20 µM | 220,000 tested, 0.46% active;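 active means inhibition over about 50% at 20 µM in the single-dose screen, limit read from the data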
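Assay system: Cerulean-tagged RUNX1 Runt domain (FRET donor) fusion protein / Amount: 100 nM each of Venus-CBFb and Cerulean-Runt domain / Medium: Tris buffer pH 7.5 with salts and BSA / Also added: Venus-CBFb 100 nM / Schedule: 1 h complex formation plus 1 h compound treatment, room temperature / Signal: FRET fluorescence / Read-out: loss of energy transfer signal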
p97 ATPase inh – inhibitors of human p97 ATPase, primary screen, biochemical. Transitional endoplasmic reticulum ATPase (Homo sapiens), P55072. recombinant p97 ATPase, Kinase-Glo ATP luminescence, 3 h. inhibition, % at 8 µM. 220,000 tested, 0.42% active. AID 1481, 2009; in the data active means inhibition above about 15%
Target sequence (P55072 whole entry, looked up): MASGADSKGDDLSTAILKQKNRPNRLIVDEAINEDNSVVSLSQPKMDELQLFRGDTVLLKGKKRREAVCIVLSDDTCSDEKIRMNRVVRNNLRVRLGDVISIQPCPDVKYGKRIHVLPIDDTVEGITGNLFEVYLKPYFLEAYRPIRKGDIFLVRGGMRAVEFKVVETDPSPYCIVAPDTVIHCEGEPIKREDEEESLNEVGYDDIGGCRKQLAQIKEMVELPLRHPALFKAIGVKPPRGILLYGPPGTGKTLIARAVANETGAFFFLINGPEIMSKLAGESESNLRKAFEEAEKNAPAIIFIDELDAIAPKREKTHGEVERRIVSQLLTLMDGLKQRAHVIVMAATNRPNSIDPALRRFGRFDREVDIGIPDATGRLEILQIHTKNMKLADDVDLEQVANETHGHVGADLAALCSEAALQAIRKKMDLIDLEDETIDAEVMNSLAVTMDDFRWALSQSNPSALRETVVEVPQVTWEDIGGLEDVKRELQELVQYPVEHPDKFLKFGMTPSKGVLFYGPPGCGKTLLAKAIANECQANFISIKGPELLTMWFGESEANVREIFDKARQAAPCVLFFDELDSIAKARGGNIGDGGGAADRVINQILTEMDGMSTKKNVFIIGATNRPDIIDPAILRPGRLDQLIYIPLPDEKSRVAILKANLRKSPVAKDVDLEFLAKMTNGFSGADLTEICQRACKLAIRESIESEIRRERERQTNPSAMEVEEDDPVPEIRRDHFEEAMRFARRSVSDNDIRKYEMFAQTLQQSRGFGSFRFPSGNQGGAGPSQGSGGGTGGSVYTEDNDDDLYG
Runt-SMMHC FRET – inhibitors of RUNX1 Runt–CBFb-SMMHC binding, primary screen, biochemical, FRET, Cerulean-Runt, Venus-CBFb-SMMHC, uHTS. Runt-related transcription factor 1 (Homo sapiens) + Core-binding factor subunit beta …. Cerulean-Runt/Venus-CBFb-SMMHC FRET ratio 530/480, 1 h. inhibition, % at 20 µM. 220,000 tested, 0.74% active;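 active means mean inhibition across duplicate retests at 20 µM reaching about 50%, limit read from the data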;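 further: inhibitors lower the FRET ratio by blocking Runt binding to CBFb-SMMHC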
Hck Nef HTS – inhibitors of Nef-activated human Hck kinase, primary screen, biochemical, Z-Lyte FRET, 384-well, Hck-YEEI; Recombinant Hck-YEEI plus Nef, Z-Lyte FRET kinase assay; inhibition, % at 20 µM; 220,000 tested, 0.68% active;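 active means Hck-Nef kinase inhibition above about 50%, limit read from the data; inactive means inhibition below that limit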
TbHK1 inh – Trypanosoma brucei hexokinase 1 inhibitors, primary screen, biochemical, G6PDH-coupled NADH absorbance, MLSCN library; inhibition, % at 10 µM; hexokinase 1 [Trypanosoma brucei]; 220,000 tested, 0.11% active; recombinant TbHK1, G6PDH-coupled NADH A340;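 active means inhibition of 50% or more in the single-dose primary screen; inactive means inhibition below 50%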
RanGTP-Imp inh – inhibitors of RanGTP-importin-beta interaction, primary screen, biochemical, FRET, CFP-Ran, YFP-importin-beta, homogeneous. Ran GTPase (GTP-bound) - importin-beta complex. 300,000 tested, 1.1% active. AID 2216, 2009. cell-free CFP-Ran/YFP-importin-beta FRET ratio. inhibition, % (no concentration beside the values);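 active means more than half of the replicate wells show a fall in the fluorescence ratio signal beyond about 16%, limit read from the data, passing the limit was not always enough; inconclusive means exactly half of the replicate wells pass the set limit; inactive means fewer than half of replicates pass the limit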
Large screens that a line does not name were inactive. The list is not random: actives were taken first. Their share in the collection is about 2.1%.

O=C1NC(=O)N(c2ccccc2)C(=O)/C1=C\C=C\c1ccccc1	Runt-SMMHC FRET 55
O=C(N/N=C/c1c(O)n(C2CCCCC2)c(=S)[nH]c1=O)c1ccccc1O	none (no result: Runt-CBFb FRET, p97 ATPase inh, Runt-SMMHC FRET, Hck Nef HTS, TbHK1 inh)
COc1ccc2[nH]c3c(c2c1)CCNC3C (stereo not given)	none (no result: Runt-CBFb FRET, p97 ATPase inh, Runt-SMMHC FRET, Hck Nef HTS, TbHK1 inh)
CCC(C)n1c(O)c(/C=N/NC(=O)c2ccncc2)c(=O)[nH]c1=S (stereo not given)	Runt-SMMHC FRET 77
CCOc1cccc(=NC2CCCCC2)c2c(C)n(C)c(C)c12	none
O=C(O)c1ccc2c(c1)C1C(Cl)C(Sc3ccccc3[N+](=O)[O-])CC1C(c1cccc([N+](=O)[O-])c1)N2 (stereo not given)	p97 ATPase inh 15 (no result: RanGTP-Imp inh)
CC(=O)Nc1ccc(S(=O)(=O)NC(CC(=O)N2CCC3(CC2)OCCO3)C(C)C)cc1 (stereo not given)	none
CCCCn1c(O)c(/C=N/NC(=O)c2ccncc2)c(=O)[nH]c1=O	none
Cc1ccc(S(=O)(=O)NC(CC(=O)N2CCC3(CC2)OCCO3)c2ccco2)cc1 (stereo not given)	RanGTP-Imp inh 21
CC(=O)O[C@H]1CCC2C3CCC4=CC(=O)CCC4=C3C=C[C@@]21C (stereo not given in full)	RanGTP-Imp inh 32 (no result: Runt-CBFb FRET, p97 ATPase inh, Runt-SMMHC FRET, Hck Nef HTS, TbHK1 inh)
CN(C)C(=O)Oc1ccc(OC(=O)N(C)C)cc1	RanGTP-Imp inh inconclusive
Cc1ccc(CN2C3CCCC2CC(NC(=S)NCc2ccccc2)C3)cc1 (stereo not given)	none
O=[N+]([O-])NC1=NCN(Cc2ccco2)CN1Cc1ccco1	none
COc1ccc(-n2c(O)c(C=NCCN3CCN(C(C)=O)CC3)c(=O)[nH]c2=S)cc1	none (no result: Runt-CBFb FRET, p97 ATPase inh, Runt-SMMHC FRET, Hck Nef HTS, TbHK1 inh)
CN(C)C(=O)Oc1ccc2nnc3ccnn3c2c1	RanGTP-Imp inh 72 (no result: Runt-CBFb FRET, p97 ATPase inh, Runt-SMMHC FRET, Hck Nef HTS, TbHK1 inh)
COCCCNC(=O)c1c(NC(=O)c2ccccc2Cl)n(Cc2ccccc2)c2nc3ccccc3nc12	Runt-SMMHC FRET 63, RanGTP-Imp inh 71
Cc1ccc(Sc2ccc(C=C3C(=O)N(C)C(=O)N(C)C3=O)o2)cc1	Hck Nef HTS 70, RanGTP-Imp inh inconclusive
CC(Cc1ccccc1)NC(=O)c1ccc(N)cc1 (stereo not given)	none (no result: Runt-CBFb FRET, p97 ATPase inh, Runt-SMMHC FRET, Hck Nef HTS, TbHK1 inh)
Nc1c(C(=O)OCc2ccccc2)c2nc3ccccc3nc2n1Cc1cccs1	none
CCc1n[nH]c(CCN)n1	none
CN1C(=O)C(=Cc2ccc(-c3cccc(Cl)c3)o2)C(=O)N(C)C1=O	none
Cc1ccc(N2C(=O)NC(=O)/C(=C/c3cnn(-c4ccc(C)cc4)c3)C2=O)cc1	none
O=C(c1ccccc1)C1NC1c1ccccc1 (stereo not given)	none
CC1=Nc2cc(C(=O)N3CCC4(CC3)OCCO4)ccc2Sc2ccc(Cl)cc21	none (no result: Runt-CBFb FRET, p97 ATPase inh, Runt-SMMHC FRET, Hck Nef HTS, TbHK1 inh)
CC(C)[N+]12CCC(CC1)C(C(O)(c1ccccc1)c1ccccc1)C2 (stereo not given)	none
C=CCC1C(=O)NC(=S)NC1=O	none
O=c1oc2ccccc2c(O)c1[C@H]1c2ccc(O)cc2Oc2c1c(=O)oc1ccccc21	none
O=c1[nH]c(=O)n(Cc2ccccc2)c(O)c1/C=C1\C=Nc2ccccc21	Runt-SMMHC FRET 93
CC1CCN(c2cc(Br)c([N+](=O)[O-])cc2F)CC1	none
CC/C(=N\NC(=O)c1ccccc1)c1c(O)n(Cc2ccccc2)c(=O)[nH]c1=O	none
O=C1NC(=O)N(c2ccccc2)C(=O)/C1=C\c1ccc([N+](=O)[O-])o1	Hck Nef HTS 55
CNS(=O)(=O)c1ccc(-c2ccc(C=C3C(=O)NC(=O)NC3=O)o2)cc1	none (no result: Runt-CBFb FRET, p97 ATPase inh, Runt-SMMHC FRET, Hck Nef HTS, TbHK1 inh)
COCCNC(=O)c1c(N)n(Cc2ccco2)c2nc3ccccc3nc12	Runt-CBFb FRET 58, RanGTP-Imp inh 90
CCn1c(O)c(/C=N/NC(=O)c2ccncc2)c(=O)[nH]c1=S	Runt-SMMHC FRET 82
CN1CCN(c2c(C#N)c(C(F)(F)F)nn2C)CC1	Runt-CBFb FRET 81, RanGTP-Imp inh inconclusive
COCc1cc(OC(=O)N(C)C)nc(-c2ccccc2)n1	none
CCCCOCCCn1c(N)c(C(=O)OC(C)COC)c2nc3ccccc3nc21 (stereo not given)	Runt-SMMHC FRET 128
Cc1ccccc1-n1c(C)nc2ccsc2c1=O	none (no result: Runt-CBFb FRET, p97 ATPase inh, Runt-SMMHC FRET, Hck Nef HTS, TbHK1 inh)
O=S(=O)(F)c1ccc2nc(-c3cccc(Sc4ccccc4)c3)cc(Cl)c2c1	none
COCCCn1c(N)c(C(=O)Nc2sc3c(c2C(=O)OC)CCCC3)c2nc3ccccc3nc21	Runt-CBFb FRET 93
CCN(CC)S(=O)(=O)c1cccc(N=Nc2c(O)n(CC)c(=S)n(CC)c2=O)c1	none
CC(C)c1ccc(-n2c(O)c(/C=N/NC(=O)c3ccccc3O)c(=O)[nH]c2=S)cc1	Runt-SMMHC FRET 59
O=C(N/N=C/c1c(O)n(Cc2ccc(F)cc2)c(=S)[nH]c1=O)c1ccncc1	Runt-CBFb FRET 69, Runt-SMMHC FRET 84
CCn1c(O)c(/C=N/NC(=O)c2ccccc2)c(=O)n(CC)c1=S	Runt-SMMHC FRET 70
CCC(C)NC(=O)c1c(N)n(Cc2ccc3c(c2)OCO3)c2nc3ccccc3nc12 (stereo not given)	RanGTP-Imp inh 60
CCCCn1c(N)c(C(=O)NCCN2CCOCC2)c2nc3ccccc3nc21	Runt-SMMHC FRET 65, RanGTP-Imp inh 83
Cc1ccc2c(c1)c(=O)c1c3n2CCN(CC2CO2)C3CC1 (stereo not given)	RanGTP-Imp inh 29
O=C1NC(=O)C(=Cc2ccc(-c3cc(Cl)ccc3[N+](=O)[O-])o2)C(=O)N1	Hck Nef HTS 61
C[C@H]1[C@@H](c2ccccc2)O[C@@H](c2ccccc2Br)N1C	none (no result: Runt-CBFb FRET, p97 ATPase inh, Runt-SMMHC FRET, Hck Nef HTS, TbHK1 inh)
CCNCC1(c2ccc(OC)c(OC)c2)CCCC1	RanGTP-Imp inh 60
CCC(C)NC(=O)c1c(N)n(CCCOC)c2nc3ccccc3nc12 (stereo not given)	RanGTP-Imp inh 112
COc1ccc2c3c([nH]c2c1)C(C)NCC3 (stereo not given)	Runt-SMMHC FRET 85, RanGTP-Imp inh inconclusive
C=CCNC(=O)c1c(N)n(Cc2ccco2)c2nc3ccccc3nc12	Runt-CBFb FRET 76, RanGTP-Imp inh 77
O=c1ccc2cc(O[C@@H]3O[C@@H](CO)[C@H](O)[C@@H](O)[C@@H]3O)c(O)cc2o1	RanGTP-Imp inh 102 (no result: Runt-CBFb FRET, p97 ATPase inh, Runt-SMMHC FRET, Hck Nef HTS, TbHK1 inh)
Cc1ccc(N2C(=O)NC(=O)/C(=C/c3ccoc3)C2=O)cc1	Hck Nef HTS 55 (no result: RanGTP-Imp inh)

Screening data deposited in PubChem by several laboratories.
